Reference: ChEMBL document CHEMBL1124076, “125I-labeled 8-phenylxanthine derivatives: antagonist radioligands for adenosine A1 receptors” (J Med Chem, 1988)

Columns and labels:
Adenosine receptor A1 [1] = target: T1, Adenosine receptor A1 (Bos taurus, UniProt P28190); experiment: Displacement of [125-I]-labeled aminobenzyl adenosine binding to adenosine A1 receptor of bovine brain membranes; type: cell membranes
T1 sequence (P28190 whole entry): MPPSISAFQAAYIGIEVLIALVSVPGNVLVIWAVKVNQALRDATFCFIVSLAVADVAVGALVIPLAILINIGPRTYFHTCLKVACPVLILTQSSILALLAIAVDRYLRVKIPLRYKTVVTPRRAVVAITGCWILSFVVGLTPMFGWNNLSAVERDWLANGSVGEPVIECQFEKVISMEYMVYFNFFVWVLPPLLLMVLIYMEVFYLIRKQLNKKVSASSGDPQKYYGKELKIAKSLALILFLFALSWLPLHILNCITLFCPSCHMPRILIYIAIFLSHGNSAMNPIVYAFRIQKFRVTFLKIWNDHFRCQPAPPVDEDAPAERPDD
Procedure, shortened: (§1)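 Bovine cerebral cortex membranes, pretreated with EDTA, at 0.5 mg protein/mL in 10 mM HEPES, 1 mM EDTA, 0.1 mM benzamidine, pH 7.4. Incubated 2-3 h at 21 °C, then filtered and washed with ice-cold 10 mM Tris-HCl pH 7.4. Nonspecific binding by 100 μM PIA, 1 mM theophylline or 1 μM IIIa.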

Adenosine A2 receptor = Adenosine A2 receptor (Homo sapiens, UniProt P29275+P29274); experiment: Inhibition of NECA binding to adenosine A2 receptor mediates reduced adenylate cyclase activity in human platelets
Adenosine receptor A1 [2] = target: T1, Adenosine receptor A1; experiment: Binding affinity for adenosine A1 receptor as inhibition of [125-I]-labeled aminobenzyl adenosine binding to bovine brain membranes; type: cell membranes; procedure, shortened: as §1
Adenosine receptor A1 [3] = target: T1, Adenosine receptor A1; experiment: Binding affinity for adenosine A1 receptor using [125-I]-labeled aminobenzyl adenosine in bovine brain membranes; type: cell membranes; procedure, shortened: as §1
Adenosine receptor A1 [4] = target: T2, Adenosine receptor A1 (Rattus norvegicus, UniProt P25099); experiment: Binding affinity to adenosine A1 receptor of rat brain membranes with 1 M NaCl by inhibition of [125-I]-IIIa binding
T2 sequence (P25099 whole entry): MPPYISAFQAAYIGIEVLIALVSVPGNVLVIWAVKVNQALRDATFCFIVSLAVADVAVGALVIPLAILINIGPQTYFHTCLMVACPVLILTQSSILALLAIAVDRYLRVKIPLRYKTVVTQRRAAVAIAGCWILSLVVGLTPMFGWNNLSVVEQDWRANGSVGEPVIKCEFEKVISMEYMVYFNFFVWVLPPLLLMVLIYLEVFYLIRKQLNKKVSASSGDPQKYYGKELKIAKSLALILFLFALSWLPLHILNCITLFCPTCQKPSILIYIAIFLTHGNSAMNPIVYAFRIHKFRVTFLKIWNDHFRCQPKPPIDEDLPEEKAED

Adenosine receptor A1 [5] = target: T2, Adenosine receptor A1

SMILES | Kd (Adenosine receptor A1 [1]) [nM] | Ki (Adenosine A2 receptor) [nM] | Kd (Adenosine receptor A1 [2]) [nM] | Kd (Adenosine receptor A1 [3]) [nM] | IC50 (Adenosine receptor A1 [4]) [nM] | IC50 (Adenosine receptor A1 [5]) [nM]
CCCn1c(=O)c2nc(-c3ccc(OCC(=O)O)cc3)[nH]c2n(CCc2ccc(N)c(I)c2)c1=O | 29 | 5300 | – | – | – | –
Nc1ccc(CCn2c(=O)c3nc(-c4ccc(OCC(=O)O)cc4)[nH]c3n(CCc3ccc(N)cc3)c2=O)cc1 | 3590 | > 100000 | – | – | – | –
CCCn1c(=O)n(Cc2ccc(N=[N+]=[N-])c(I)c2)c(=O)c2[nH]c(-c3ccc(OCC(=O)O)cc3)nc21 | – | 5300 | 960 | – | – | –
CCCn1c(=O)c2nc(-c3ccc(OCC(=O)O)cc3)[nH]c2n(Cc2ccc(N=[N+]=[N-])c(I)c2)c1=O | – | 2100 | – | 55 | – | –
CCCn1c(=O)n(CCc2ccc(N)c(I)c2)c(=O)c2[nH]c(-c3ccc(OCC(=O)O)cc3)nc21 | 3100 | 20000 | – | – | – | –
CCCn1c(=O)n(Cc2ccc(N)c(I)c2)c(=O)c2[nH]c(-c3ccc(OCC(=O)O)cc3)nc21 | 160 | 1800 | – | – | – | –
CCCn1c(=O)n(CCc2ccc(N)cc2)c(=O)c2[nH]c(-c3ccc(OCC(=O)O)cc3)nc21 | 2300 | 11500 | – | – | – | –
CCCn1c(=O)n(Cc2ccc(N)cc2)c(=O)c2[nH]c(-c3ccc(OCC(=O)O)cc3)nc21 | 44 | 23000 | – | – | 5.2 | 44
CCCn1c(=O)c2nc(-c3ccc(OCC(=O)O)cc3)[nH]c2n(CCc2ccc(N=[N+]=[N-])c(I)c2)c1=O | 24 | 5400 | – | – | – | –
CCCn1c(=O)c2[nH]c(-c3ccc(OCC(=O)O)cc3)nc2n(CCC)c1=O | – | – | 17 | – | – | –
CCCn1c(=O)c2nc(-c3ccc(OCC(=O)O)cc3)[nH]c2n(Cc2ccc(N)cc2)c1=O | 32 | 1000 | – | – | 3.4 | 64
CCCn1c(=O)c2nc(-c3ccc(OCC(=O)O)cc3)[nH]c2n(CCc2ccc(N)cc2)c1=O | 60 | 11500 | – | – | 3.4 | 37
CCCn1c(=O)n(CCc2ccc(N=[N+]=[N-])c(I)c2)c(=O)c2[nH]c(-c3ccc(OCC(=O)O)cc3)nc21 | – | 12300 | 2860 | – | – | –
CCCn1c(=O)c2nc(-c3ccc(OCC(=O)O)cc3)[nH]c2n(Cc2ccc(N)c(I)c2)c1=O | 37 | 700 | – | – | 3 | 37
